Key:
CHO [1] = experiment: Agonist activity at rat KCNQ3 A278T mutant expressed in CHO cells assessed as shift of half voltage of maximal activation at 10 uM by patch clamp method; type: cell-based; conditions: filed as agonist
Procedure, shortened: (§1)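 Whole-cell patch clamp at room temperature on CHO cells (DMEM/F12, 10% FBS) transiently co-transfected with EGFP and hKCNQ1, rKCNQ2, rKCNQ3 A278T, hKCNQ4 or hKCNQ5; KCNQ2/3 at 1:1 cDNA ratio. Pipette solution 145 mM KCl, 5 mM MgATP, pH 7.3; bath 140 mM NaCl, 5 mM KCl, pH 7.4, under perfusion. V1/2 from Boltzmann fits; I/I0 is current amplitude with versus without compound; n = 4−6.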

CHO [2] = experiment: Agonist activity at rat KCNQ3 A278T mutant expressed in CHO cells assessed as amplitude change of outward current at 10 uM by patch clamp method; type: cell-based; conditions: filed as agonist; procedure, shortened: as §1
[3] = Neurotoxicity in Kunming mouse assessed as motor impairment rate at 250 mg/kg, po after 1 hr by rotarod test; type: toxicity, organism-based; conditions: in vivo
Procedure, shortened: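 Male KM mice dosed intragastrically with compound freshly suspended in 0.5% CMC-Na. Rotarod performance scored 1 h after dosing as the fraction of animals showing motor impairment. Fisher's exact test versus vehicle; TD50 from nonlinear dose−response fit.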

[4] = Cmax in Kunming mouse plasma at 5 mg/kg, po measured upto 24 hrs by LC-MS/MS method; type: ADME, organism-based; design: dose 5 mg/kg, time < 24 hrs, route po
Procedure, shortened: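 KM male mice (18−24 g), fasted 12 h before and 2 h after dosing. HN37 given orally at 5 mg/kg in 5% DMSO/5% Tween 80/90% saline, or iv at 2 mg/kg after dilution in saline with 1% Tween 80; n = 3 per time point. Blood sampled 0.25–24 h (from 0.083 h after iv); whole brain taken after oral dosing. Plasma and brain extracted with acetonitrile, quantified by LC−MS/MS; AUC0−t by trapezoidal method.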

[5] = Half life in Kunming mouse brain at 5 mg/kg, po measured upto 24 hrs by LC-MS/MS method; type: ADME, organism-based
Procedure, shortened: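 Male KM mice (18−24 g) fasted 12 h before and 2 h after dosing, given 5 mg/kg orally in 5% DMSO/5% Tween 80/90% normal saline (n = 3 per time point). Aortic blood taken at 0.25–24 h and whole brain collected. Acetonitrile extraction with internal standard, then LC−MS/MS. Bioavailability calculated against the 2 mg/kg i.v. arm.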

[6] = Cmax in Sprague-Dawley rat at 6 mg/kg, po measured upto 24 hrs by LC-MS/MS method; type: ADME, organism-based; design: time < 24 hrs, dose 6 mg/kg, route po; conditions: in vivo
Procedure, shortened: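 Male SD rats (180−220 g) given single oral doses of 2, 6 and 20 mg/kg; handled as in the mouse PK study (fasted 12 h before and 2 h after dosing, 5% DMSO/5% Tween 80/90% saline formulation). In a separate 6 mg/kg p.o. set, blood and brain were sampled together. Plasma and brain levels by LC−MS/MS.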

CYP2C9 = CYP2C9 (Homo sapiens, UniProt P11712); experiment: Inhibition of human liver microsome CYP2C9 at 0.10 to 50 uM preincubated with NADPH for 0.5 hrs followed by substrate addition by LC-MS/MS method relative to control; type: ADME; conditions: liver microsomes, dose 0.1-50 µM
CYP3A4 [7] = target: T1, CYP3A4 (Homo sapiens, UniProt P08684); experiment: Inhibition of human liver microsome CYP3A4 at 0.10 to 50 uM preincubated with NADPH for 0.5 hrs followed by substrate addition by LC-MS/MS method relative to control; type: ADME; conditions: liver microsomes, dose 0.1-50 µM
Procedure, shortened: (§2)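 Human liver microsomes preincubated 0.5 h with 0.10−50 μM compound, with or without NADPH, then CYP-specific probe substrates added (CYP3A4 with midazolam 1′-hydroxylation and with testosterone 6β-hydroxylation). Metabolites quantified by LC−MS/MS; % activity remaining computed against no-compound control. IC50 fitted by Probit model; ratio = IC50(−NADPH)/IC50(+NADPH).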

CYP3A4 [8] = target: T1, CYP3A4; experiment: Ratio of IC50 for human liver microsome CYP3A4 using midazolam as substrate in absence of NADPH to IC50 for human liver microsome CYP3A4 using midazolam as substrate in presence of NADPH; conditions: liver microsomes, probe midazolam, read-out: Ratio IC50; procedure, shortened: as §2
[9] = target: Potassium voltage-gated channel subfamily KQT member 2 (Rattus norvegicus) (UniProt O88943); experiment: Agonist activity at rat KCNQ2 channel expressed in CHO cells assessed as amplitude change of outward current at 0.1 uM by patch clamp method; type: cell-based; conditions: filed as agonist; procedure, shortened: as §1
CHO [10] = experiment: Agonist activity at rat KCNQ3 A278T mutant expressed in CHO cells assessed as amplitude change of outward current at 0.1 uM by patch clamp method; type: cell-based; conditions: filed as agonist; procedure, shortened: as §1
[11] = target: T2, Potassium voltage-gated channel subfamily KQT member 4 (Homo sapiens) (UniProt P56696); experiment: Agonist activity at human KCNQ4 channel expressed in CHO cells assessed as shift of half voltage of maximal activation at 0.1 uM by patch clamp method; type: cell-based; conditions: filed as agonist; procedure, shortened: as §1
T2 sequence (whole entry): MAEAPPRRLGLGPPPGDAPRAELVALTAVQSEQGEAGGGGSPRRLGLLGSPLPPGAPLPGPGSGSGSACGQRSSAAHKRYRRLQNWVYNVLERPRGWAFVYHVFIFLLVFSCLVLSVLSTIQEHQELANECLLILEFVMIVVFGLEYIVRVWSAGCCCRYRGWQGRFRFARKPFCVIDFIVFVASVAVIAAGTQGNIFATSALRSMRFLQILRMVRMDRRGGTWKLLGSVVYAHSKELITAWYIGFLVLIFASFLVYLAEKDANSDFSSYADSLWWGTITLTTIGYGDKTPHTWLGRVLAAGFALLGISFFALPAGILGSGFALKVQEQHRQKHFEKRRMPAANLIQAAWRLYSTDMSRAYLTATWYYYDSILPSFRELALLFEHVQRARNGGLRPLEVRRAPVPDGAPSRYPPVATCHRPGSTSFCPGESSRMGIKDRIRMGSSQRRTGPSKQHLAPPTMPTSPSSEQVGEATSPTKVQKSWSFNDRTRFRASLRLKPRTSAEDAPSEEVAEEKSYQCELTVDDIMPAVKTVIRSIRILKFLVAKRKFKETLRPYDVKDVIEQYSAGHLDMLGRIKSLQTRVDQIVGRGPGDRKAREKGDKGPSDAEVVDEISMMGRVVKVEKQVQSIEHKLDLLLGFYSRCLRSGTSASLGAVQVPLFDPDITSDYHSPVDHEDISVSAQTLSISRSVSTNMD

[12] = target: Potassium voltage-gated channel subfamily KQT member 5 (Homo sapiens) (UniProt Q9NR82); experiment: Agonist activity at human KCNQ5 channel expressed in CHO cells assessed as shift of half voltage of maximal activation at 0.1 uM by patch clamp method; type: cell-based; conditions: filed as agonist; procedure, shortened: as §1
Mus musculus = experiment: Anticonvulsant activity in MES induced Kunming mouse model of seizure at 3 mg/kg, po after 1 hr; type: functional
Procedure, shortened: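 MES test in male KM mice. Compounds freshly suspended in 0.5% CMC-Na and given by gavage at 20 mL/kg; 160 V stimulus through ear clips. Protection scored as absence of hindlimb tonic extension; time course at 0.25, 0.5, 1 and 2 h, otherwise tested at 1 h. ED50 from dose−response by nonlinear regression; Fisher's exact test versus vehicle.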

T1 sequence (P08684 whole entry): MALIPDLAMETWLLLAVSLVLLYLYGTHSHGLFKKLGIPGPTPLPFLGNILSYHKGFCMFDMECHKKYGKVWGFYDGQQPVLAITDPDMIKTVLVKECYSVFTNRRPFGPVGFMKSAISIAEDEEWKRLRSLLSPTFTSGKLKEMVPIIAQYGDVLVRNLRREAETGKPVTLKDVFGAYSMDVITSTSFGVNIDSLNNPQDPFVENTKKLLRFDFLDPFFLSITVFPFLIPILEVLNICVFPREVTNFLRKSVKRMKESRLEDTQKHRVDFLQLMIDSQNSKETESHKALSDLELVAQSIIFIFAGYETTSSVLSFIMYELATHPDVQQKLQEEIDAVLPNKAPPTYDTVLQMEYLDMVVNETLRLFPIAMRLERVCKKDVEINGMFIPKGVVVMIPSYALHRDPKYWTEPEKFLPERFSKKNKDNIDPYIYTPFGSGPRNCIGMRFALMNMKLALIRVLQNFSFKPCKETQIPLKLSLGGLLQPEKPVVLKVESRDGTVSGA
Chain of Potassium voltage-gated channel subfamily KQT member 5 (Homo sapiens) (Q9NR82 whole entry): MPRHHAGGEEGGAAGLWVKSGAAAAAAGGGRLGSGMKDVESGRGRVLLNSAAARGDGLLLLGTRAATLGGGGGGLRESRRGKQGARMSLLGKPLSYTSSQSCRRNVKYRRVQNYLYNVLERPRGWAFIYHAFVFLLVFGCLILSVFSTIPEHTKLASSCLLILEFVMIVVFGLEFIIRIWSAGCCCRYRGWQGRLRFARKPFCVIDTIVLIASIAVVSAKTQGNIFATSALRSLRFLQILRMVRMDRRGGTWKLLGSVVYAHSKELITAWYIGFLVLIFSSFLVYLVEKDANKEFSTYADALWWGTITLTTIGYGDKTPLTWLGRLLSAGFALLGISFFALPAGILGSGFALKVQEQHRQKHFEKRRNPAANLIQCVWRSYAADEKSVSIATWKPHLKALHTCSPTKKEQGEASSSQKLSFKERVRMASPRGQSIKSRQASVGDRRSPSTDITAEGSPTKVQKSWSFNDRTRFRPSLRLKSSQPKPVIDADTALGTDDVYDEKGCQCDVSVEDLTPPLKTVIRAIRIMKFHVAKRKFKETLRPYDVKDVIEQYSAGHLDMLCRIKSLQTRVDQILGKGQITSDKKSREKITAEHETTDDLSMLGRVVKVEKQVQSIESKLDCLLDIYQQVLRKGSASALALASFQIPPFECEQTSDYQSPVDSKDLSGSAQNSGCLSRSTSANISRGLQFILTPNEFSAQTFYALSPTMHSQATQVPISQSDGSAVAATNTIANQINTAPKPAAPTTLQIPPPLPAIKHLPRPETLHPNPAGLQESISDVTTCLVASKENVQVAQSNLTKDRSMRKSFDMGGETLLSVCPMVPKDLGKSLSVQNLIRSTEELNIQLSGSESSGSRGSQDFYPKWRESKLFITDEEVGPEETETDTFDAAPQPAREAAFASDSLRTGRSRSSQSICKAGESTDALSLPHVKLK
Chain of CYP2C9 (P11712 whole entry): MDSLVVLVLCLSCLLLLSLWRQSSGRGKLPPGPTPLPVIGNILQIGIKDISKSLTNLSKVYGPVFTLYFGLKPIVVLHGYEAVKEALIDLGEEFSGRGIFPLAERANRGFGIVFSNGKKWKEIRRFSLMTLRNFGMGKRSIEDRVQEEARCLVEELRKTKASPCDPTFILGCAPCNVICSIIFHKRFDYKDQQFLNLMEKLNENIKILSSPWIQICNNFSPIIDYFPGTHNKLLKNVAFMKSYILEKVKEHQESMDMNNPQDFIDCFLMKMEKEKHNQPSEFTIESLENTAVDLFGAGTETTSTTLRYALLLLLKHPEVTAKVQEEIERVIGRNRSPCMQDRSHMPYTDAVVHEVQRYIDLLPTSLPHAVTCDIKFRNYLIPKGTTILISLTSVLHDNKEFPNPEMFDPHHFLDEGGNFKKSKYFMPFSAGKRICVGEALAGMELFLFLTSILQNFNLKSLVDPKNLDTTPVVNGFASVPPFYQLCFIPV
Chain of Potassium voltage-gated channel subfamily KQT member 2 (Rattus norvegicus) (O88943 whole entry): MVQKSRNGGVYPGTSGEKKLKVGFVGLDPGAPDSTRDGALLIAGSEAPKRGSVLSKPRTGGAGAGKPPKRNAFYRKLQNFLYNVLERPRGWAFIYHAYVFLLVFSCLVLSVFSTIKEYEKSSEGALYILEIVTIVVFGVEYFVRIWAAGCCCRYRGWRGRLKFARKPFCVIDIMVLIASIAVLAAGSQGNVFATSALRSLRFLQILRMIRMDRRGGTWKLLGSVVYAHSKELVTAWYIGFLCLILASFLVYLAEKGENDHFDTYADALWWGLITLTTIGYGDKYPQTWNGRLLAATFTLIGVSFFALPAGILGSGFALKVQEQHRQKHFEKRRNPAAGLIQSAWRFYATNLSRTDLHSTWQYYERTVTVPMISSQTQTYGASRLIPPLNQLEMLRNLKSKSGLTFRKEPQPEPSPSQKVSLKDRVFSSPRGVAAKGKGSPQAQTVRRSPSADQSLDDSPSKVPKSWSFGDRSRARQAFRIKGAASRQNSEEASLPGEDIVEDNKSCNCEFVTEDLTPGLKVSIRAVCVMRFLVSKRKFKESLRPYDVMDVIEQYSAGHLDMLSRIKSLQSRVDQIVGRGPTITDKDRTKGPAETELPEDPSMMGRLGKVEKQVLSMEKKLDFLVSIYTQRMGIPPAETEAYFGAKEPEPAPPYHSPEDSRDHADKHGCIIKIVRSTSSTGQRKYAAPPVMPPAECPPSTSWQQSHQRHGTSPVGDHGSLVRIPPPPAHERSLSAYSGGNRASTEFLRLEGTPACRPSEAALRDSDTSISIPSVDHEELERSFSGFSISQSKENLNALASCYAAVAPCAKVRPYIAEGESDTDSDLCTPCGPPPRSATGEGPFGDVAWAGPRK

Structure (SMILES) | Activity (CHO [1]) | Activity (CHO [2]) | Activity [3] | Cmax [4] | half-life [5] | Cmax [6] | inhibition at 0.5 h, up to 50 µM (CYP2C9) | inhibition at 0.5 h, up to 50 µM (CYP3A4 [7]) | IC50 shift (CYP3A4 [8]) | Activity [9] | Activity (CHO [10]) | Activity [11] | Activity [12] | Activity (Mus musculus)
CCOC(=O)Nc1ccc(NCc2ccc(F)cc2)cc1N [EZOGABINE] | -46.8 mV | 2.46 | 62.5% | – | – | – | – | – | – | – | – | – | – | –
C#CCN(Cc1ccc(F)cc1)c1cc(C)c(NC(=O)OC)c(C)c1 | – | – | – | 134 ng/mL | 1.95 h | 264 ng/mL | < 25% | < 25% | < 1.5 | 3.4 | 2.1 | -56.6 mV | -9.03 mV | 62.5%
